The values below come from PubChem BioAssay AID1744 (Vanderbilt High Throughput Screening Facility, 2009).

The assay concerns the target Muscarinic acetylcholine receptor M1 (Rattus norvegicus) (UniProt P08482). Briefly: muscarinic receptor subtype activation panel – cell-based, agonist mode, selectivity assay for M1 allosteric modulator project, profiling panel (AID 1744). Conditions: CHO-K1 rat M1, Fluo-4 calcium flux. The method in brief:
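assay system = CHO-K1 cells stably carrying rat M1 muscarinic receptor | times = Fluo-4 dye loading for 1 h at 37 °C | medium = pH 7.4 loading buffer | detection = Fluo-4 calcium fluorescence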

pEC50: −log10 of the molar value.

The term pEC50 denotes −log10 of the EC50, conventionally taken in molar units. On to `CCOC(=O)N1CCC(NCCNC(=O)c2ccccc2Cl)CC1`, for which the negative logarithm of the EC50 (pEC50) was 6.09.
With `CCOC(=O)N1CCC(NCCNC(=O)c2ccc(F)c(F)c2)CC1`, the pEC50 is 6.68.
Take `CCOC(=O)N1CCC(NCCNC(=O)c2ccccc2)CC1`: the pEC50 is 6.82.
Next, `CCOC(=O)N1CCC(NCCNC(=O)c2cccc(OC)c2)CC1`: 6.36; `CCOC(=O)N1CCC(NCCNC(=O)c2ccccc2C)CC1`: 6.70.
With `CCOC(=O)N1CCC(NCCNC(=O)c2cccs2)CC1`, the pEC50 is 5.76.
Consider `CCOC(=O)N1CCC(NCCNC(=O)c2cccc(F)c2)CC1`, for which the negative-log EC50 (pEC50) is 6.81.
For the molecule `CCOC(=O)N1CCC(NCCNC(=O)c2ccc(F)cc2)CC1`, the negative-log EC50 (pEC50) is 6.81.
